Assay results taken from ChEMBL document CHEMBL1134459 (J Med Chem, 2001).
pIC50: −log10 of the molar value. ≈ marks a conversion by molar mass, not a printed value. Where “and” joins values, the source holds several entries; their conditions need not be identical. Equal values may be shown once. One block for each compound: values may come before it.

Columns and labels:
E-selectin [1] = target: T1, E-selectin (Homo sapiens, UniProt P16581); test: In vitro inhibitory potency compared to IL1-beta induced Selectin E in human endothelial cells (ELISA assay); assay type: cell-based, Endothelial cell
T1 sequence (P16581 whole entry): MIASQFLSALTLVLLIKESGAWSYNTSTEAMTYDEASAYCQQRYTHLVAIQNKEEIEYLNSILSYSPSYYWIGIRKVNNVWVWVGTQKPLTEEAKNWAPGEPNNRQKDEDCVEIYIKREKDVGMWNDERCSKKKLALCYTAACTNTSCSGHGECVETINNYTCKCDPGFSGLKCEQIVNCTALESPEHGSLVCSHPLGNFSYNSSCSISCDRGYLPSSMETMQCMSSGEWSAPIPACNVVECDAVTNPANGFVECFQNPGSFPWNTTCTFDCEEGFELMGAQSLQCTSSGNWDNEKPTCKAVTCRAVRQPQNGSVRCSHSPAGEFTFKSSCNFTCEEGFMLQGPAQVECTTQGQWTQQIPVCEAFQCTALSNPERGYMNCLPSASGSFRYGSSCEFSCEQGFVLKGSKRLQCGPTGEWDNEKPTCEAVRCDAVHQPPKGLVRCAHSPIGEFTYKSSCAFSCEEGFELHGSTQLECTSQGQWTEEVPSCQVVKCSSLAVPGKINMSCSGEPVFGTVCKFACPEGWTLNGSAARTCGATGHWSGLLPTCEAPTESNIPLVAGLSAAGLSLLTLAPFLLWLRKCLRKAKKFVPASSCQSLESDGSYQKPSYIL
In short: (§1)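 Whole-cell ELISA on primary HUVECs plated at 5 × 10^4 cells/mL in EBM/2% FBS with growth supplements. Compound preincubated 24 h at 37 °C, then inducer added (TNFα at 5 ng/mL final, or IL-1β or PMA in its place) for 6 h at 37 °C. Mouse monoclonal anti-E-selectin, anti-ICAM-1 or anti-VCAM-1 was applied overnight at 4 °C, then HRP anti-mouse IgG. Detection with OPD, A490. Triplicate assays.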

[2] = target: T2, Intercellular adhesion molecule 1 (Homo sapiens, UniProt P05362); test: In vitro inhibitory potency compared to TNF-alpha induced Intercellular adhesion molecule-1 in human endothelial cells (ELISA assay); assay type: cell-based, Endothelial cell
In short: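 Primary HUVECs seeded at 5 × 10^4 cells/mL in EBM/2% FBS with supplements. After 24 h of compound at 37 °C, TNFα was added to 5 ng/mL final for 6 h at 37 °C. Cell-surface ICAM-1 was detected with a mouse monoclonal antibody, then HRP anti-mouse IgG and OPD, with absorbance at 490 nm. Triplicate determinations.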

[3] = target: T2, Intercellular adhesion molecule 1; test: In vitro inhibitory potency compared to IL1-beta induced Intercellular adhesion molecule-1 in human endothelial cells (ELISA assay); assay type: cell-based, Endothelial cell
In short: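 Primary HUVECs seeded at 5 × 10^4 cells/mL in EBM/2% FBS with EGF, bovine brain extract and gentamicin. Compound added next day for 24 h at 37 °C, then inducer (IL-1β or PMA, level not stated) for 6 h at 37 °C. Whole-cell ELISA used mouse monoclonal anti-ICAM-1 or anti-VCAM-1, HRP donkey anti-mouse IgG and OPD, read at 490 nm. Run in triplicate.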

[4] = target: T2, Intercellular adhesion molecule 1; test: In vitro inhibitory potency compared to PMA induced Intercellular adhesion molecule-1 in human endothelial cells (ELISA assay); assay type: cell-based, Endothelial cell; in short: as §1
[5] = target: T2, Intercellular adhesion molecule 1; test: Inhibition of intercellular adhesion molecule-1 (ICAM1) in human endothelial cells; assay type: cell-based, Endothelial cell; in short: as §1
E-selectin [6] = target: T1, E-selectin; test: In vitro inhibitory potency compared to TNF-alpha induced Selectin E in human endothelial cells (ELISA assay); assay type: cell-based, Endothelial cell; in short: as §1
[7] = target: T3, E-selectin (Homo sapiens) (UniProt P16581); test: In vitro inhibitory potency compared to PMA induced Selectin E expression in human endothelial cells (ELISA assay) at 1 uM; assay type: cell-based; conditions: Endothelial cell
T3 sequence (whole entry): T1 sequence (P16581 whole entry)
In short: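 HUVEC whole-cell ELISA with PMA substituted for TNFα as inducer. Compound preincubated 24 h at 37 °C, then 6 h induction at 37 °C. E-selectin detected with mouse monoclonal antibody and HRP anti-mouse IgG, OPD development, A490. Value given as percent inhibition at a single concentration of 1 µM.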

E-selectin [8] = target: T1, E-selectin; test: Inhibition of selectin E in human endothelial cells; assay type: cell-based, Endothelial cell; in short: as §1
Mus musculus [9] = test: % Efficacy in neutrophils at 3 mg/kg of oral dosing in an inhaled allergen-induced cell influx in 7 mice.; assay type: functional
In short: (§2)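 Mouse inhaled-allergen model. Compounds or vehicle (0.2% methylcellulose) given orally 18 h and 1 h before the first of two allergen inhalations. Lungs lavaged 24-27 h after the first inhalation. Read-outs were lavage cell count (no./µL), neutrophil and eosinophil percentages, and soluble ICAM-1 in serum and BAL 24 h after antigen. Values are mean ± SE.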

Mus musculus [10] = test: Efficacy in serum sICAM-1 at 3 mg/kg of oral dosing in an inhaled allergen-induced cell influx in 7 mice.; assay type: functional; in short: as §2
Mus musculus [11] = test: % Efficacy in neutrophils at 0.3 mg/kg of oral dosing in an inhaled allergen-induced cell influx in 7 mice.; assay type: functional; in short: as §2
Mus musculus [12] = test: % Efficacy in eosinophils at 0.3 mg/kg of oral dosing in an inhaled allergen-induced cell influx in 7 mice.; assay type: functional, Eosinophil; in short: as §2
Mus musculus [13] = test: Efficacy in lBAL sICAM-1 at 30 mg/kg of oral dosing in an inhaled allergen-induced cell influx in 6 mice.; assay type: functional; in short: as §2
Mus musculus [14] = test: Efficacy in lavage cells at 0.3 mg/kg of oral dosing in an inhaled allergen-induced cell influx in 7 mice.; assay type: functional; in short: as §2
Mus musculus [15] = test: Efficacy in lavage cells at 3 mg/kg of oral dosing in an inhaled allergen-induced cell influx in 7 mice.; assay type: functional; in short: as §2
Mus musculus [16] = test: % Efficacy in eosinophils at 3 mg/kg of oral dosing in an inhaled allergen-induced cell influx in 7 mice.; assay type: functional, Eosinophil; in short: as §2
Mus musculus [17] = test: Efficacy in serum sICAM-1 at 30 mg/kg of oral dosing in an inhaled allergen-induced cell influx in 6 mice.; assay type: functional; in short: as §2
Mus musculus [18] = test: Efficacy in serum sICAM-1 at 0.3 mg/kg of oral dosing in an inhaled allergen-induced cell influx in 7 mice.; assay type: functional; in short: as §2
Mus musculus [19] = test: Efficacy in lBAL sICAM-1 at 0.3 mg/kg of oral dosing in an inhaled allergen-induced cell influx in 7 mice.; assay type: functional; in short: as §2
[20] = Solubility in pH 7.4 buffer.; assay type: physicochemical
Mus musculus [21] = test: Efficacy in lBAL sICAM-1 at 3 mg/kg of oral dosing in an inhaled allergen-induced cell influx in 7 mice.; assay type: functional; in short: as §2
Mus musculus [22] = test: % Efficacy in eosinophils at 30 mg/kg of oral dosing in an inhaled allergen-induced cell influx in 6 mice.; assay type: functional, Eosinophil; in short: as §2
Mus musculus [23] = test: % Efficacy in neutrophils at 30 mg/kg of oral dosing in an inhaled allergen-induced cell influx in 6 mice.; assay type: functional; in short: as §2
[24] = Toxicity in HUVEC cell lysates.; assay type: cell-based, Lysate; conditions: human
E-selectin [25] = target: T1, E-selectin; test: In vitro inhibitory potency compared to TNF-alpha induced Selectin E expression in human endothelial cells (ELISA assay); assay type: cell-based, Endothelial cell; in short: as §1

T2 sequence (P05362 whole entry): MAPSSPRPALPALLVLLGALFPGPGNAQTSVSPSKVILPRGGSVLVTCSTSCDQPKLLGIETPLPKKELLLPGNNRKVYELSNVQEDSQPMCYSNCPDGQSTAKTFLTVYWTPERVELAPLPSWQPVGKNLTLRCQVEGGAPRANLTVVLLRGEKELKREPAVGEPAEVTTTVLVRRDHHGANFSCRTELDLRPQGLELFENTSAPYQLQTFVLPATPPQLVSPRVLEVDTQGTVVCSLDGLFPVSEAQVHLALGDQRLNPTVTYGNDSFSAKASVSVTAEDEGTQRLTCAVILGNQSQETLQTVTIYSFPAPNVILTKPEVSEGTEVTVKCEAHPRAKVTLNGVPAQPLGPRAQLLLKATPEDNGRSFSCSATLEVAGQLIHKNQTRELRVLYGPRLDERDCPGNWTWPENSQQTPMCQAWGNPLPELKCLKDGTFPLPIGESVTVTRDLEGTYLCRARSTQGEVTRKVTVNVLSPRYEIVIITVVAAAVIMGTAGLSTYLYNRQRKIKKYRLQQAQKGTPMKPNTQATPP

pIC50 (E-selectin [1]): 8.30
pIC50 [2]: 8.30
pIC50 [3]: 8.70
pIC50 [4]: 8.30
pIC50 [5]: 8.30
pIC50 (E-selectin [6]): 8.40
inhibition [7]: 46%
pIC50 (E-selectin [8]): 8.22
Structure (SMILES): CNC(=O)c1cc2c(Oc3ccc(COCCOCCOC)cc3)cncc2s1

pIC50 (E-selectin [1]): 8.22
pIC50 [2]: 8.52
pIC50 [3]: 8.52
pIC50 [4]: 8.22
pIC50 [5]: 8.30
inhibition [7]: 48%
pIC50 (E-selectin [8]): 8.40
solubility [20]: 0.46 µg/mL (≈ 1.32 µM)
pIC50 (E-selectin [25]): 8.40
Structure (SMILES): NC(=O)c1cc2c(Oc3ccc(Br)cc3)cncc2s1
Efficacy (Mus musculus [9]): 60%
Efficacy (Mus musculus [10]): 21.3 µg/mL
Efficacy (Mus musculus [11]): 44%
Efficacy (Mus musculus [12]): 19%
Efficacy (Mus musculus [13]): 1.74 µg/mL and 1.99 µg/mL
Efficacy (Mus musculus [14]): 282 number ul-1
Efficacy (Mus musculus [15]): 319 number ul-1
Efficacy (Mus musculus [16]): 14%
Efficacy (Mus musculus [17]): 18.8 µg/mL and 18.5 µg/mL
Efficacy (Mus musculus [18]): 20.7 µg/mL
Efficacy (Mus musculus [19]): 2.67 µg/mL
Efficacy (Mus musculus [21]): 2.68 µg/mL
Efficacy (Mus musculus [22]): 8% and 9%
Efficacy (Mus musculus [23]): 38% and 57%
pIC50 [24]: < 4.00
